ChEMBL document CHEMBL5329145, “Antileishmanial evaluation of triazole-butenolide conjugates: design, synthesis, in vitro screening, SAR and in silico ADME predictions” (RSC Med Chem, 2023)
Calls of active or inactive are those of the source. The rule behind the calls is not given here.

Legend:
Leishmania donovani [1] = experiment: Antileishmanial activity against Leishmania donovani MHOM/IN/80/Dd8 amastigotes infected in mouse J774.A1 cells assessed as inhibition of amastigotes growth incubated for 48 hrs by Steady-Glo reagent based luminescence analysis; assay type: functional, organism-based; conditions: for IC50: MHOM/IN/80/Dd8, J774.A1, 48 h
Outline: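 J774A cells (2×10⁵ per well, RPMI-1640 with 15% FCS) incubated 24 h at 37 °C in CO2, then infected with stationary-phase luciferase promastigotes (2×10⁶ per well) to give amastigotes. Compound added in fresh medium for 48 h at 37 °C. Medium replaced by PBS, Steady-Glo luminescence read, % inhibition vs untreated. IC50 by probit analysis, mean ± SD of three assays.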

Leishmania donovani [2] = experiment: Antileishmanial activity against Leishmania donovani MHOM/IN/80/Dd8 promastigotes transfected with luciferase reporter gene assessed as inhibition of promastigotes growth incubated for 72 hrs by Steady-Glo reagent based luminescence analysis; assay type: functional, organism-based; conditions: for IC50: MHOM/IN/80/Dd8, 72 h
Outline: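 Luciferase-transgenic L. donovani promastigotes kept under G418 (20 μg mL⁻¹) in Medium 199 with 10% FCS at 25 ± 1 °C. Late-log cells seeded at 5×10⁵ per well with serial dilutions in DMSO for 72 h, DMSO controls run alongside. Luminescence read with Steady-Glo. % inhibition = (N−n)/N×100 vs untreated. IC50 by probit analysis, mean ± SD of three assays.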

[3] = Selectivity index, ratio of CC50 for cytotoxicity against mouse J774.A1 cells to IC50 for antileishmanial activity against Leishmania donovani MHOM/IN/80/Dd8 amastigotes infected in mouse J774.A1 cells; assay type: toxicity, cell-based; conditions: read-out: Ratio CC50/IC50
Outline: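 SI = CC50 in J774A cells (MTT, 48 h) divided by IC50 against intracellular amastigotes (luciferase, 48 h). Both values are means of three independent assays.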

Brugia malayi = experiment: Antifilarial activity against Brugia malayi assessed as reduction in worm viability by measuring inhibition of MTT reduction at 50 to 100 uM incubated for 24 hrs by MTT assay relative to control; assay type: functional; conditions: dose 50-100 µM
[4] = Cytotoxicity against mouse J774.A1 cells assessed as reduction in cell growth incubated for 48 hrs by MTT assay; assay type: toxicity, cell-based
Outline: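 J774A cells seeded at 0.2 million per well, incubated overnight at 37 °C with 5% CO2, then exposed to compound dilutions in DMSO (DMSO controls) for 48 h. Viability by MTT formazan, OD at 600 nm against blank. CC50 is the concentration giving 50% viability loss vs medium-only cells, from probit analysis. Mean ± SD of three assays.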

Plasmodium falciparum = experiment: Antimalarial activity against Plasmodium falciparum 3D7; assay type: functional, organism-based
[5] = Volume of distribution in golden hamster at 50 mg/kg, po measured after 5 mins to 24 hrs by LC-MS/MS analysis; assay type: ADME, organism-based, Mesocricetus auratus; conditions: in vivo, time 5-1440 min
Outline: (§1)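 Golden hamsters fasted before dosing, oral 50 mg kg⁻¹. Retro-orbital blood drawn under anesthesia from 5 min to 24 h, spun at 6000g for 20 min, plasma stored at -80 °C. Protein precipitation with acetonitrile containing carbamazepine IS (3 ng mL⁻¹). LC-MS/MS on C18 column, isocratic 90% acetonitrile, positive mode, transition m/z 375.2/198.3. Parameters from non-compartmental analysis.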

[6] = Half life in golden hamster at 50 mg/kg, po measured after 5 mins to 24 hrs by LC-MS/MS analysis; assay type: ADME, organism-based, Mesocricetus auratus; conditions: in vivo, time 5-1440 min; outline: as §1
[7] = Stability of compound in simulated intestinal fluid assessed as parent compound remaining at pH 6.8 measured for 120 mins by LC-MS/MS analysis; assay type: ADME; conditions: read-out: Stability
Outline: (§2)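 Simulated fluids prepared to USP (SGF pH 1.2, SIF pH 6.8, SPF pH 7.4) and hamster plasma pre-incubated at 37 ± 2 °C for 15 min in a shaking water bath, then spiked with compound. Aliquots taken at intervals up to 120 min, quenched with acetonitrile, vortexed and centrifuged. Remaining analyte quantified by LC-MS/MS.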

[8] = Stability of compound in simulated physiological fluid assessed as compound remaining at pH 7.4 measured for 120 mins by LC-MS analysis; assay type: physicochemical; conditions: read-out: Stability; outline: as §2
[9] = Stability of compound in simulated gastric fluid assessed as parent compound remaining at pH 1.2 measured for 120 mins by LC-MS/MS analysis; assay type: ADME; conditions: read-out: Stability; outline: as §2
[10] = Cmax in golden hamster at 50 mg/kg, po measured after 5 mins to 24 hrs by LC-MS/MS analysis; assay type: ADME, organism-based, Mesocricetus auratus; design: dose 50 mg/kg, time upper 1440 min, time lower 5 min, route po; conditions: in vivo; outline: as §1
[11] = Clearance in golden hamster at 50 mg/kg, po measured after 5 mins to 24 hrs by LC-MS/MS analysis; assay type: ADME, organism-based, Mesocricetus auratus; conditions: in vivo, time 5-1440 min; outline: as §1
[12] = MRT in golden hamster at 50 mg/kg, po measured after 5 mins to 24 hrs by LC-MS/MS analysis; assay type: ADME, organism-based, Mesocricetus auratus; conditions: in vivo, time 5-1440 min; outline: as §1
[13] = AUC in golden hamster at 50 mg/kg, po measured after 5 mins to 24 hrs by LC-MS/MS analysis; assay type: ADME, organism-based, Mesocricetus auratus; design: time lower 5 min, dose 50 mg/kg, time upper 1440 min, route po; conditions: in vivo; outline: as §1
[14] = Tmax in golden hamster at 50 mg/kg, po measured after 5 mins to 24 hrs by LC-MS/MS analysis; assay type: ADME, organism-based, Mesocricetus auratus; conditions: in vivo, time 5-1440 min; outline: as §1
[15] = Stability of compound in golden hamster plasma assessed as compound remaining measured for 120 mins by LC-MS analysis; assay type: ADME, cell-free, Mesocricetus auratus; conditions: read-out: Stability; outline: as §2

CC(C)c1ccc(-n2cc(CNC3=C(Cl)C(=O)OC3O)nn2)cc1 (stereo not given)
IC50 (Leishmania donovani [1]): ≥ 50 µM | inhibition (Leishmania donovani [2]): inactive

CCCCc1ccc(-n2cc(CNC3=C(Cl)C(=O)OC3O)nn2)cc1 (stereo not given)
inhibition (Leishmania donovani [1]): inactive | IC50 (Leishmania donovani [2]): ≥ 50 µM

Cc1ccc(-n2cc(CNC3=C(Cl)C(=O)OC3O)nn2)cc1C (stereo not given)
IC50 (Leishmania donovani [1]): 10.1 µM | selectivity ratio [3]: 9.27 | inhibition (INH) (Brugia malayi): 52% | CC50 at 48 h [4]: 93.5 µM | IC50 (Leishmania donovani [2]): 32.5 µM

Cc1cc(C)c(-n2cc(CNC3=C(Cl)C(=O)OC3O)nn2)c(C)c1 (stereo not given)
IC50 (Leishmania donovani [1]): ≥ 20 µM | IC50 (Leishmania donovani [2]): ≥ 50 µM

O=C1OC(O)C(NCc2cn(-c3ccc(F)c(Cl)c3)nn2)=C1Cl (stereo not given)
IC50 (Leishmania donovani [1]): 10.6 µM | selectivity ratio [3]: 7.38 | CC50 at 48 h [4]: 78 µM | IC50 (Leishmania donovani [2]): 35.5 µM

Cc1ccc(C)c(-n2cc(CNC3=C(Cl)C(=O)OC3O)nn2)c1 (stereo not given)
IC50 (Leishmania donovani [1]): ≥ 50 µM | IC50 (Plasmodium falciparum): 4.57 µM | IC50 (Leishmania donovani [2]): ≥ 50 µM

CCc1ccc(-n2cc(CNC3=C(Cl)C(=O)OC3O)nn2)cc1 (stereo not given)
inhibition (Leishmania donovani [1]): inactive | IC50 (Leishmania donovani [2]): ≥ 50 µM

O=C1OC(O)C(NCc2cn(-c3ccc(Cl)c(Cl)c3)nn2)=C1Cl (stereo not given)
IC50 (Leishmania donovani [1]): 8.63 µM | selectivity ratio [3]: 9.75 | inhibition (INH) (Brugia malayi): 52% | CC50 at 48 h [4]: 84.2 µM | IC50 (Leishmania donovani [2]): 34.1 µM

O=C1OC(O)C(NCc2cn(-c3ccc(F)c(F)c3)nn2)=C1Cl (stereo not given)
Vd [5]: 38.15 L/kg | half-life [6]: 129 min | remaining at 2 h [7]: ≥ 70% | remaining at 2 h [8]: ≥ 70% | remaining at 2 h [9]: ≥ 70% | Cmax [10]: 1110 ng/mL | CL/F [11]: 207 mL/min/kg | MRT [12]: 3.64 h | AUC [13]: 4500 ng·h/mL | Tmax [14]: 2 h | IC50 (Leishmania donovani [1]): 8.4 µM | selectivity ratio [3]: 20.5 | IC50 (Plasmodium falciparum): 3.65 µM | remaining at 2 h [15]: ≥ 70% | CC50 at 48 h [4]: 172 µM | IC50 (Leishmania donovani [2]): ≥ 50 µM

O=C1OC(O)C(NCc2cn(-c3ccc(F)c(C(F)(F)F)c3)nn2)=C1Cl (stereo not given)
IC50 (Leishmania donovani [1]): 9.02 µM | selectivity ratio [3]: 15 | CC50 at 48 h [4]: 136 µM | IC50 (Leishmania donovani [2]): 30.6 µM

CCCCCCCCCCCCCCCCOP(=O)([O-])OCC[N+](C)(C)C [MILTEFOSINE]
IC50 (Leishmania donovani [1]): 9.42 µM | selectivity ratio [3]: 5.53 | CC50 at 48 h [4]: 52.1 µM

COc1ccc(-n2cc(CNC3=C(Cl)C(=O)OC3O)nn2)cc1OC (stereo not given)
inhibition (Leishmania donovani [1]): inactive | inhibition (Leishmania donovani [2]): inactive

Cc1ccc(-n2cc(CNC3=C(Cl)C(=O)OC3O)nn2)cc1 (stereo not given)
inhibition (Leishmania donovani [1]): inactive | IC50 (Leishmania donovani [2]): ≥ 50 µM

O=C1OC(O)C(NCc2cn(-c3ccccc3Oc3ccccc3)nn2)=C1Cl (stereo not given)
IC50 (Leishmania donovani [1]): ≥ 20 µM | IC50 (Plasmodium falciparum): 4.65 µM | IC50 (Leishmania donovani [2]): ≥ 50 µM

COc1cc(-n2cc(CNC3=C(Cl)C(=O)OC3O)nn2)cc(OC)c1OC (stereo not given)
IC50 (Leishmania donovani [1]): 11.3 µM | selectivity ratio [3]: 7.5 | CC50 at 48 h [4]: 84.8 µM | IC50 (Leishmania donovani [2]): ≥ 100 µM

C#CCNC1=C(Cl)C(=O)OC1O (stereo not given)
IC50 (Leishmania donovani [1]): 11.3 µM | selectivity ratio [3]: 8.56 | inhibition (INH) (Brugia malayi): 65% | CC50 at 48 h [4]: 97.2 µM | IC50 (Leishmania donovani [2]): ≥ 50 µM

O=C1OC(O)C(NCc2cn(-c3ccc(F)cc3)nn2)=C1Cl (stereo not given)
inhibition (Leishmania donovani [1]): inactive | IC50 (Plasmodium falciparum): 4.42 µM | IC50 (Leishmania donovani [2]): ≥ 50 µM

O=C1OC(O)C(NCc2cn(-c3ccc(Cl)cc3)nn2)=C1Cl (stereo not given)
IC50 (Leishmania donovani [1]): ≥ 50 µM | IC50 (Leishmania donovani [2]): ≥ 50 µM

Cc1ccc(-n2cc(CNC3=C(Cl)C(=O)OC3O)nn2)cc1F (stereo not given)
IC50 (Leishmania donovani [1]): ≥ 20 µM | inhibition (INH) (Brugia malayi): 66% | IC50 (Leishmania donovani [2]): ≥ 50 µM

O=C1OC(O)C(NCc2cn(-c3ccc4c(c3)OCO4)nn2)=C1Cl (stereo not given)
IC50 (Leishmania donovani [1]): ≥ 50 µM | inhibition (INH) (Brugia malayi): 52% | IC50 (Plasmodium falciparum): 4.34 µM | IC50 (Leishmania donovani [2]): ≥ 50 µM

O=C1OC(O)C(NCc2cn(-c3ccccc3)nn2)=C1Cl (stereo not given)
inhibition (Leishmania donovani [1]): inactive | IC50 (Leishmania donovani [2]): ≥ 50 µM

O=C1OC(O)C(NCc2cn(-c3cccc(C(F)(F)F)c3)nn2)=C1Cl (stereo not given)
IC50 (Leishmania donovani [1]): 8.45 µM | selectivity ratio [3]: 12.1 | CC50 at 48 h [4]: 102 µM | IC50 (Leishmania donovani [2]): 32.4 µM

COc1ccc(-n2cc(CNC3=C(Cl)C(=O)OC3O)nn2)cc1 (stereo not given)
IC50 (Leishmania donovani [1]): ≥ 25 µM | IC50 (Plasmodium falciparum): 4.9 µM | IC50 (Leishmania donovani [2]): ≥ 50 µM

CC(C)(C)c1ccc(-n2cc(CNC3=C(Cl)C(=O)OC3O)nn2)cc1 (stereo not given)
IC50 (Leishmania donovani [1]): ≥ 25 µM | IC50 (Plasmodium falciparum): 4.4 µM | IC50 (Leishmania donovani [2]): ≥ 50 µM

O=C1OC(O)C(NCc2cn(-c3ccccc3[N+](=O)[O-])nn2)=C1Cl (stereo not given)
IC50 (Leishmania donovani [1]): ≥ 25 µM | IC50 (Leishmania donovani [2]): ≥ 50 µM
